Experimental findings from the RNAGym collection of RNA variant scans (doi:10.1126/science.aae0568) are described below.

Variants at the floor of the assay were thinned out.

B1: tRNA (parent)
chain: GUUCCGUUGGCGUAAUGGUAACGCGUCUCCCUCCUAAGGAGAAGACUGCGGGUUCGAGUCCCGUACGGAACG

The variants in the data set derive from B1. Nature of the data set: yeast fitness relative to wild type (ratio to wild type); higher = fitter; tRNA-Arg(CCU), competitive growth, 37 C, YPD. Put shortly: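 Start and end populations of a pooled competition were compared by 100-nucleotide paired-end sequencing of gene amplicons. The Saccharomyces cerevisiae strains carried tRNA-Arg(CCU) gene variants at the native genomic locus, synthesised with a 3% per-site mutation rate at 69 sites, and competed in YPD at 37°C for 24 hours in six parallel replicates. Darwinian fitness relative to wild type was based on the change in genotype frequencies. Genotypes required ≥ 100 starting reads, and estimates < 0.5 were set to 0.5.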
Turning to G12C U54G, the yeast fitness turned out to be 0.657.

With U13A C22G C29G A40U U54C C61G, the yeast fitness was ≤ 0.5.

In the case of G12C G44A, the yeast fitness was 0.879.

Take U13A A40C A70U: the yeast fitness is ≤ 0.5.

On to U13A A37C G41A U47A U59C, for which the yeast fitness was ≤ 0.5.

G12C U28A G51A A57U C62U: the yeast fitness came out at 0.594.

Turning to U13A A42C C62A, the yeast fitness was 0.57.

In the case of G12C C22G G23A A37C A43C G68A, the yeast fitness is ≤ 0.5.

As to G12C G25A G41C, the yeast fitness stood at 0.591.

U13A A21C C33U G52A A57G G67U: the yeast fitness is ≤ 0.5.

In the case of U13A A42G U47A, the yeast fitness was determined as 0.542.

For U13A A37C G56A, the yeast fitness was ≤ 0.5.

Regarding G12C G39C A43G, the yeast fitness is ≤ 0.5.

In the case of G12C C27G U32C A37G, the yeast fitness is ≤ 0.5.

Turning to U13A A14C C22A G48C, the yeast fitness came out at 0.546.

With G12C G41C A57G, the yeast fitness was 0.562.

Regarding G12C U13A G50A, the yeast fitness was ≤ 0.5.

Take G12C U32C G41C A57G: the yeast fitness is ≤ 0.5.

Regarding G12C U13G A15C A36U, the yeast fitness is ≤ 0.5.

Take U13A A21C C24A G25C C49U: the yeast fitness was ≤ 0.5.

As for G12C C30G, the yeast fitness turned out to be 0.666.

Consider G12C C30A, for which the yeast fitness stood at 0.786.

For G12C C30U, the yeast fitness amounted to 0.694.

As for G12C U16A G23C C29A A45C G68A, the yeast fitness was 0.748.

As for G12C C30G A37U G41A, the yeast fitness was ≤ 0.5.

Turning to U13A A21C U54G C66U, the yeast fitness is ≤ 0.5.

As for U13A C27G A42U A57C, the yeast fitness is ≤ 0.5.

With U13A C27U A57G C66U, the yeast fitness is ≤ 0.5.

On to G12C C33A G51C C62G, for which the yeast fitness was ≤ 0.5.

For the variant G12U A15G, the yeast fitness came out at 0.814.

For the variant U13A A45C, the yeast fitness amounted to 0.902.

In the case of G12C U13A A36U, the yeast fitness was found to be 0.626.

For the variant G12C U53A C61U C62A, the yeast fitness was ≤ 0.5.

In the case of G12C U13C A20C C24G G39C U64A, the yeast fitness was ≤ 0.5.

For the variant G12C G67U, the yeast fitness was found to be 0.767.

Take U13A A37C A43U G50C A57G: the yeast fitness is ≤ 0.5.

As for G12C G63A, the yeast fitness stood at 0.81.

Take G12C U19G G25A U59A U64A: the yeast fitness was 0.623.

For G12C C27G C30A, the yeast fitness is ≤ 0.5.

For G12C G23C, the yeast fitness amounted to 0.588.

As for G12C G58A A65U, the yeast fitness is 0.72.

Regarding G12C U26C A43C U54C, the yeast fitness is ≤ 0.5.

Consider G12C C30U G56A, for which the yeast fitness stood at 0.54.

On to U13A A21U C22G C31A G50A, for which the yeast fitness is ≤ 0.5.

Take G12C U28G A37G G41A G48A: the yeast fitness came out at 0.549.

With G12C G68C, the yeast fitness is 0.823.

Take U13A C30G C61U G68A: the yeast fitness is ≤ 0.5.

In the case of G12C G52C C66U, the yeast fitness is ≤ 0.5.

For G12C C61G, the yeast fitness stood at 0.635.

Take G12C C61U: the yeast fitness came to 0.746.

Consider G12C G39A A42C, for which the yeast fitness is ≤ 0.5.

As for G12C U13C A20C C29G, the yeast fitness is ≤ 0.5.

For the variant U13A A14U A20U, the yeast fitness came out at 0.835.

G12C G48C G58A: the yeast fitness turned out to be 0.804.

For the variant G12C C22U, the yeast fitness came out at 0.955.

As for U13A A21G G63A, the yeast fitness is 0.652.

Turning to G12C C24U A43C, the yeast fitness was ≤ 0.5.

With U13A A20U C27U A42G U54C, the yeast fitness is ≤ 0.5.

In the case of U13A A21C G38A A40U G50C C60G A70G, the yeast fitness was ≤ 0.5.

For the variant G12C C27A A37G C49U G63A, the yeast fitness was ≤ 0.5.

For the variant G12C G38C, the yeast fitness worked out at 0.54.

For U13A A40G A42G, the yeast fitness is ≤ 0.5.

As for G12C U19A C27G C49G C61U, the yeast fitness was ≤ 0.5.

On to G12C U28G, for which the yeast fitness came to 0.696.

For the variant U13A A14U C22G A37G, the yeast fitness was 0.631.

On to G12C G18C C66U, for which the yeast fitness came to 0.528.

With U13A A20G G41A G51C, the yeast fitness amounted to 0.532.

Consider G12C G25C, for which the yeast fitness stood at 0.762.

For the variant G12C C27U C62G, the yeast fitness was ≤ 0.5.

As for G12C C33G A36G G44C, the yeast fitness is ≤ 0.5.

In the case of U13A C22A C27U A42U, the yeast fitness was ≤ 0.5.

As to U13A A37U G67C, the yeast fitness was 0.645.

For the variant U13A A40U, the yeast fitness was found to be 0.99.

For G12C U28C U59A, the yeast fitness was determined as 0.586.

In the case of U13A A15G C27U, the yeast fitness amounted to 0.601.

As to U13A A15G C27G, the yeast fitness is ≤ 0.5.

As to G12C G51A U59A C62G, the yeast fitness was ≤ 0.5.

As for U13A A21G A57U, the yeast fitness came to 0.597.

Turning to G12U A36G G63A A69U, the yeast fitness was determined as 0.604.

Regarding G12C U19A C27G G44C, the yeast fitness was ≤ 0.5.

For the variant U13A C29G A42C C62G, the yeast fitness is ≤ 0.5.

In the case of G12C C24U G48C A69C, the yeast fitness was ≤ 0.5.

For the variant U13A A42C G68C, the yeast fitness was determined as 0.529.

G12C U26C A43C: the yeast fitness is 0.741.

On to U13A A37U G68A, for which the yeast fitness amounted to 0.637.

As to G12C C22G G23A A37C A43C A65U, the yeast fitness was ≤ 0.5.

Consider U13A C27U C66U, for which the yeast fitness was 0.787.

Consider U13A A42U, for which the yeast fitness amounted to 1.03.

Consider G12C G67A A69C, for which the yeast fitness was ≤ 0.5.

On to G12C G67A A69G, for which the yeast fitness is 0.534.

Turning to U13A C30U C55G G58C G63C C66U, the yeast fitness is ≤ 0.5.

Turning to U13A C22A A65G, the yeast fitness came out at 1.06.

With U13A C29U A40C A69U, the yeast fitness was ≤ 0.5.

As for U13A A70U, the yeast fitness was determined as 1.04.

For the variant U13A A70G, the yeast fitness was determined as 0.937.

For U13A A70C, the yeast fitness was found to be 1.03.

Take U13A C30U C34U A42G G63A: the yeast fitness was ≤ 0.5.

With G12C U16A C24G G58C, the yeast fitness came to 0.567.

U13A C22G U32C A42C G48C C55G: the yeast fitness is ≤ 0.5.

Turning to U13A C27U C62U, the yeast fitness worked out at 0.786.

In the case of U13A C27U G56A, the yeast fitness was found to be 0.97.

For the variant G12U G44C, the yeast fitness amounted to 0.766.

Regarding G12C G18C C55U C60G, the yeast fitness is ≤ 0.5.

Take G12C U47A G68C: the yeast fitness amounted to 0.533.

For U13A C30G C31U C33G, the yeast fitness was ≤ 0.5.

With G12C C62U A70U, the yeast fitness was found to be 0.606.

With G12C C27A, the yeast fitness was determined as 0.814.

As for G12C G25C G39C, the yeast fitness is ≤ 0.5.

As to G12C G39C G50C C61G, the yeast fitness is ≤ 0.5.

As for G12C G25A A43C, the yeast fitness amounted to 0.639.

With U13A A20C C46U A70U, the yeast fitness came to 0.589.

For the variant G12C U53C C60G G63U, the yeast fitness came out at 0.691.

Regarding G12C U35G G58A G67A, the yeast fitness was 0.706.

G12C C27U C33A A45C U54A C62U: the yeast fitness was ≤ 0.5.

Turning to G12C G18C C27A G38C C49G, the yeast fitness is ≤ 0.5.

As for G12C C31U, the yeast fitness worked out at 0.876.

For G12C C31A, the yeast fitness worked out at 0.774.

On to G12C C31G, for which the yeast fitness is 0.818.

Consider U13A A21C G52A, for which the yeast fitness was ≤ 0.5.

Regarding U13A A43G U53G, the yeast fitness is ≤ 0.5.

In the case of G12C C27U C33G G38C, the yeast fitness is ≤ 0.5.

Consider U13A A15G, for which the yeast fitness was 0.932.

In the case of U13A C29U A42U, the yeast fitness was 0.568.

Regarding G12C C24A C55U, the yeast fitness is ≤ 0.5.

On to U13A A40G A43C G50A G67C, for which the yeast fitness was ≤ 0.5.

For the variant U13A A69G, the yeast fitness amounted to 1.07.

G12C U13C C27U C62G: the yeast fitness is ≤ 0.5.

For the variant U13A A43C A57C, the yeast fitness was ≤ 0.5.

Regarding G12C C62U, the yeast fitness amounted to 0.776.

In the case of G12C C27A C31G G52C, the yeast fitness is ≤ 0.5.

With U13A A15C C33G C49U U64A, the yeast fitness was ≤ 0.5.

For the variant G12C U26A C33A C34G A69C, the yeast fitness was ≤ 0.5.

G12C G39A A70G: the yeast fitness worked out at 0.537.

Regarding G12C C33G C34U A36C A43G G52A G58C U64G A65G, the yeast fitness was ≤ 0.5.

In the case of G12C U26C, the yeast fitness came out at 0.859.

U13A C27G A42U A69U: the yeast fitness is 0.687.

On to G12C G17C C22A G58A, for which the yeast fitness is ≤ 0.5.

Turning to U13A A21U G58C G68C, the yeast fitness amounted to 0.857.

Turning to U13A C27G A40G G41C A69U, the yeast fitness was 1.07.

For the variant U13A C30U U47A U59A C60U C62G, the yeast fitness was ≤ 0.5.

With U13A C30A A69C, the yeast fitness stood at 0.656.

Take G12C U16A U26A G67U: the yeast fitness was ≤ 0.5.

In the case of G12C C33G G44C C49U, the yeast fitness was found to be 0.539.

In the case of U13A C30A, the yeast fitness was found to be 1.11.

On to G12C C24U A42U C46A C55U C61G A69C, for which the yeast fitness is ≤ 0.5.

In the case of U13A A20U C27U A42G, the yeast fitness was ≤ 0.5.

In the case of U13A A21C A42G C62A A69U, the yeast fitness is ≤ 0.5.

Turning to U13A A43U, the yeast fitness turned out to be 0.855.

Turning to G12C G51C U59G, the yeast fitness is ≤ 0.5.

Turning to G12C C29U A36U, the yeast fitness is ≤ 0.5.

As for G12C C22G G23A A37C A43C, the yeast fitness worked out at 0.534.

On to U13A C27G A45C, for which the yeast fitness was 0.743.

On to G12C C30G A45U C46A, for which the yeast fitness is 0.608.

As for G12C G17A A20U C34A G41C, the yeast fitness is ≤ 0.5.

Consider U13A C22G C24G A36U A40C, for which the yeast fitness is 0.58.

For U13A C27G A40G G41C, the yeast fitness stood at 0.741.

Consider G12C C61U C66G, for which the yeast fitness is ≤ 0.5.

With U13A A15C C33G C49U C61U, the yeast fitness stood at 0.574.

In the case of U13A A21U C22G U32C A42C G48C C55G, the yeast fitness is ≤ 0.5.

For the variant G12C G50A U54A, the yeast fitness was ≤ 0.5.

As to G12C C29G U53A, the yeast fitness turned out to be 0.609.

Consider G12C C24U C55U, for which the yeast fitness came to 0.564.

Regarding U13A A65G, the yeast fitness came out at 1.04.

As for U13A A65C, the yeast fitness amounted to 0.79.

In the case of G12C U19A A42C G50C G56C, the yeast fitness is ≤ 0.5.

Take U13A C22G C24G A36U A40C G51C: the yeast fitness was 0.548.

On to U13A C24A C61A A69U, for which the yeast fitness stood at 0.505.
